Test results published in ChEMBL document CHEMBL3045677, “Sulfonamide-1,2,4-thiadiazole derivatives as antifungal and antibacterial agents: synthesis, biological evaluation, lipophilicity, and conformational studies” (2010).

Tests used:
Fulvia fulva = test: Antifungal activity against Passalora fulva TK5318 at 28 degC measured after 72 hr by microdilution method; type: functional; settings: TK5318, 72 h
How it was run: (§1)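 Fungi were kept on malt agar at 4 °C. Spores were washed off with sterile 0.85% saline containing 0.1% Tween 80 and adjusted to about 1.0×10⁵ per well. Compounds were dissolved in DMSO (1 mg/ml stock) and serially diluted in malt broth with inoculum in 96-well plates, 72 h at 28 °C, for MIC. MFC came from subculture into fresh broth for a further 72 h at 28 °C.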

Aspergillus versicolor = test: Antifungal activity against Aspergillus versicolor ATCC 11730 at 28 degC measured after 72 hr by microdilution method; type: functional; settings: ATCC 11730, 72 h; how it was run: as §1
Aspergillus flavus = test: Antifungal activity against Aspergillus flavus ATCC 9643 at 28 degC measured after 72 hr by microdilution method; type: functional; settings: ATCC 9643, 72 h; how it was run: as §1
Aspergillus niger = test: Antifungal activity against Aspergillus niger ATCC 6275 at 28 degC measured after 72 hr by microdilution method; type: functional; settings: ATCC 6275, 72 h; how it was run: as §1
Trichoderma viride = test: Antifungal activity against Hypocrea rufa IAM 5061 at 28 degC measured after 72 hr by microdilution method; type: functional; settings: IAM 5061, 72 h; how it was run: as §1
Aspergillus fumigatus = test: Antifungal activity against plant isolate Aspergillus fumigatus at 28 degC measured after 72 hr by microdilution method; type: functional; how it was run: as §1
Penicillium ochrochloron = test: Antifungal activity against Penicillium ochrochloron ATCC 9112 at 28 degC measured after 72 hr by microdilution method; type: functional; settings: ATCC 9112, 72 h; how it was run: as §1
Talaromyces funiculosus = test: Antifungal activity against Talaromyces funiculosus ATCC 36839 at 28 degC measured after 72 hr by microdilution method; type: functional; settings: ATCC 36839, 72 h; how it was run: as §1
Listeria monocytogenes [1] = test: Antibacterial activity against Listeria monocytogenes NCTC 7973 at […] degC measured after 72 hr by microdilution method; type: functional; settings: NCTC 7973, 72 h
How it was run: (§2)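 Bactericidal endpoint: after the 24 h broth microdilution (1.0×10⁴ CFU per well, LB broth, […] °C), wells were serially subcultured into plates of fresh broth and incubated a further 72 h. MBC was the lowest concentration with no visible growth, taken as 99.5% killing of the original inoculum.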

Proteus mirabilis [2] = test: Antibacterial activity against Proteus mirabilis at […] degC measured after 72 hr by microdilution method; type: functional; how it was run: as §2
Salmonella typhimurium [3] = test: Antibacterial activity against Salmonella enterica subsp. enterica serovar TyphimuriumATCC 13311 at […] degC measured after 72 hr by microdilution method; type: functional, Salmonella enterica subsp. enterica serovar Typhimurium; settings: ATCC 13311, 72 h; how it was run: as §2
Pseudomonas aeruginosa [4] = test: Antibacterial activity against Pseudomonas aeruginosa ATCC 27853 at […] degC measured after 72 hr by microdilution method; type: functional; settings: ATCC 27853, 72 h; how it was run: as §2
Escherichia coli [5] = test: Antibacterial activity against Escherichia coli ATCC 35210 at […] degC measured after 72 hr by microdilution method; type: functional; settings: ATCC 35210, 72 h; how it was run: as §2
Staphylococcus aureus [6] = test: Antibacterial activity against Staphylococcus aureus ATCC 6538 at […] degC measured after 72 hr by microdilution method; type: functional; settings: ATCC 6538, 72 h; how it was run: as §2
Micrococcus flavus [7] = test: Antibacterial activity against Micrococcus flavus ATCC 10240 at […] degC measured after 72 hr by microdilution method; type: functional; settings: ATCC 10240, 72 h; how it was run: as §2
Bacillus cereus [8] = test: Antibacterial activity against clinical isolate Bacillus cereus at […] degC measured after 72 hr by microdilution method; type: functional; how it was run: as §2
Listeria monocytogenes [9] = test: Antibacterial activity against Listeria monocytogenes NCTC 7973 at […] degC measured after 24 hr by microdilution method; type: functional; settings: NCTC 7973, 24 h
How it was run: (§3)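 Bacteria suspended in sterile saline at 1.0×10⁵ CFU/ml and added at 1.0×10⁴ CFU per well to LB broth with compound (1 mg/ml) in 96-well plates. Incubated 24 h at […] °C. MIC was the lowest concentration without visible growth under a binocular microscope. OD 655 nm was read against a blank and a positive control.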

Salmonella typhimurium [10] = test: Antibacterial activity against Salmonella enterica subsp. enterica serovar Typhimurium ATCC 13311 at […] degC measured after 24 hr by microdilution method; type: functional; settings: ATCC 13311, 24 h; how it was run: as §3
Pseudomonas aeruginosa [11] = test: Antibacterial activity against Pseudomonas aeruginosa ATCC 27853 at […] degC measured after 24 hr by microdilution method; type: functional; settings: ATCC 27853, 24 h; how it was run: as §3
Proteus mirabilis [12] = test: Antibacterial activity against Proteus mirabilis at […] degC measured after 24 hr by microdilution method; type: functional; how it was run: as §3
Escherichia coli [13] = test: Antibacterial activity against Escherichia coli ATCC 35210 at […] degC measured after 24 hr by microdilution method; type: functional; settings: ATCC 35210, 24 h; how it was run: as §3
Staphylococcus aureus [14] = test: Antibacterial activity against Staphylococcus aureus ATCC 6538 at […] degC measured after 24 hr by microdilution method; type: functional; settings: ATCC 6538, 24 h; how it was run: as §3
Bacillus cereus [15] = test: Antibacterial activity against clinical isolate Bacillus cereus at […] degC measured after 24 hr by microdilution method; type: functional; how it was run: as §3
Micrococcus flavus [16] = test: Antibacterial activity against Micrococcus flavus ATCC 10240 at […] degC measured after 24 hr by microdilution method; type: functional; settings: ATCC 10240, 24 h; how it was run: as §3

COc1cc(Cc2nnc(Nc3ccc(C(F)(F)F)cc3)s2)c(S(=O)(=O)N2CCN(C)CC2)cc1OC
35.8 µM: MFC (Aspergillus versicolor) | MFC (Aspergillus flavus) | MFC (Aspergillus niger) | MFC (Penicillium ochrochloron) | MBC (Listeria monocytogenes [1]) | MBC (Proteus mirabilis [2]) | MBC (Salmonella typhimurium [3]) | MBC (Pseudomonas aeruginosa [4]) | MBC (Staphylococcus aureus [6]) | MBC (Micrococcus flavus [7])
8.9 µM: MIC (Fulvia fulva) | MIC (Trichoderma viride) | MIC (Aspergillus fumigatus) | MIC (Talaromyces funiculosus)
17.9 µM: MFC (Fulvia fulva) | MIC (Aspergillus versicolor) | MIC (Aspergillus flavus) | MIC (Aspergillus niger) | MFC (Trichoderma viride) | MFC (Aspergillus fumigatus) | MIC (Penicillium ochrochloron) | MFC (Talaromyces funiculosus) | MBC (Escherichia coli [5]) | MBC (Bacillus cereus [8]) | MIC (Listeria monocytogenes [9]) | MIC (Salmonella typhimurium [10]) | MIC (Pseudomonas aeruginosa [11]) | MIC (Proteus mirabilis [12]) | MIC (Escherichia coli [13]) | MIC (Staphylococcus aureus [14]) | MIC (Bacillus cereus [15]) | MIC (Micrococcus flavus [16])

CC1(C)S[C@@H]2[C@H](NC(=O)[C@H](N)c3ccccc3)C(=O)N2[C@H]1C(=O)O [AMPICILLIN]
248 µM: MIC (Salmonella typhimurium [10]) | MIC (Staphylococcus aureus [14]) | MIC (Bacillus cereus [15]) | MIC (Micrococcus flavus [16])
1240 µM: MBC (Pseudomonas aeruginosa [4])
492 µM: MBC (Proteus mirabilis [2]) | MBC (Salmonella typhimurium [3]) | MBC (Escherichia coli [5])
372 µM: MBC (Staphylococcus aureus [6]) | MBC (Micrococcus flavus [7]) | MBC (Bacillus cereus [8]) | MIC (Listeria monocytogenes [9]) | MIC (Proteus mirabilis [12]) | MIC (Escherichia coli [13])
744 µM: MBC (Listeria monocytogenes [1]) | MIC (Pseudomonas aeruginosa [11])

c1ccc(-c2ccc(C(c3ccccc3)n3ccnc3)cc2)cc1 (stereo unspecified) [BIFONAZOLE]
320 µM: MIC (Fulvia fulva) | MIC (Aspergillus versicolor)
480 µM: MIC (Aspergillus flavus) | MIC (Aspergillus niger) | MIC (Aspergillus fumigatus) | MIC (Penicillium ochrochloron)
640 µM: MFC (Fulvia fulva) | MFC (Aspergillus versicolor) | MFC (Aspergillus flavus) | MFC (Aspergillus niger) | MIC (Trichoderma viride) | MFC (Aspergillus fumigatus) | MFC (Penicillium ochrochloron) | MIC (Talaromyces funiculosus)
800 µM: MFC (Trichoderma viride) | MFC (Talaromyces funiculosus)

CC(=O)N1CCN(c2ccc(OCC3COC(Cn4ccnc4)(c4ccc(Cl)cc4Cl)O3)cc2)CC1 (stereo unspecified) [KETOCONAZOLE]
4750 µM: MIC (Trichoderma viride)
3800 µM: MFC (Aspergillus flavus) | MFC (Penicillium ochrochloron) | MIC (Penicillium ochrochloron)
5700 µM: MFC (Trichoderma viride)
380 µM: MIC (Fulvia fulva) | MIC (Aspergillus versicolor) | MIC (Aspergillus niger) | MIC (Aspergillus fumigatus) | MIC (Talaromyces funiculosus)
950 µM: MFC (Fulvia fulva) | MFC (Aspergillus versicolor) | MFC (Aspergillus niger) | MFC (Aspergillus fumigatus) | MFC (Talaromyces funiculosus)
2850 µM: MIC (Aspergillus flavus)

CN[C@@H]1[C@H](O[C@H]2[C@H](O[C@H]3[C@H](O)[C@@H](O)[C@H](N=C(N)N)[C@@H](O)[C@@H]3N=C(N)N)O[C@@H](C)[C@]2(O)C=O)O[C@@H](CO)[C@H](O)[C@H]1O [STREPTOMYCIN]
344 µM: MBC (Proteus mirabilis [2]) | MBC (Salmonella typhimurium [3]) | MBC (Pseudomonas aeruginosa [4]) | MBC (Escherichia coli [5]) | MBC (Staphylococcus aureus [6])
43 µM: MIC (Bacillus cereus [15])
86 µM: MBC (Bacillus cereus [8]) | MIC (Micrococcus flavus [16])
172 µM: MBC (Micrococcus flavus [7]) | MIC (Salmonella typhimurium [10]) | MIC (Pseudomonas aeruginosa [11]) | MIC (Proteus mirabilis [12]) | MIC (Escherichia coli [13]) | MIC (Staphylococcus aureus [14])
258 µM: MIC (Listeria monocytogenes [9])
516 µM: MBC (Listeria monocytogenes [1])
